Tests used:
Mus musculus [1] = species on record: Mus musculus; assay: Tested for biodistribution of compound at 5 min in mice heart; type: ADME, organism-based; conditions: in vivo
Method in brief: (§1)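 Male Swiss albino mice, at least five per group, received HPLC-purified 99mTc complex by tail vein. The complex was reconstituted in 50% methanol (0.1 mL, 2-3 μCi). Mice were killed by cardiectomy under light ether at 1-60 min pi. Organs were weighed and γ-counted against a 1% injected-dose standard to give % dose/organ. Blood and muscle were taken as 7% and 43% of body weight.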

Mus musculus [2] = species on record: Mus musculus; assay: Tested for biodistribution of compound at 10 min in mice stomach; type: ADME, organism-based; conditions: in vivo
Method in brief: (§2)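 Male Swiss albino mice, at least five per group, received 0.1 mL (2-3 μCi) of HPLC-purified 99mTc complex reconstituted in 50% methanol by tail vein. They were killed by cardiectomy under light ether anesthesia at set times (1-60 min pi). Organs were weighed and γ-counted against a 1% injected-dose standard to give % dose/organ. Blood and muscle were taken as 7% and 43% of body weight.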

Rattus norvegicus [3] = species on record: Rattus norvegicus; assay: Tested for biodistribution of compound at 5 min in rat muscle; type: ADME, organism-based, Muscle tissue; conditions: in vivo
Mus musculus [4] = species on record: Mus musculus; assay: Tested for biodistribution of compound at 10 min in mice brain; type: ADME, organism-based; conditions: in vivo; method in brief: as §2
Rattus norvegicus [5] = species on record: Rattus norvegicus; assay: Tested for biodistribution of compound at 60 min in rat spleen; type: ADME, organism-based; conditions: in vivo, 1 h
Rattus norvegicus [6] = species on record: Rattus norvegicus; assay: Tested for biodistribution of compound at 60 min in rat brain; type: ADME, organism-based; conditions: in vivo, 1 h
Mus musculus [7] = species on record: Mus musculus; assay: Tested for biodistribution of compound at 10 min in mice liver; type: ADME, organism-based; conditions: in vivo; method in brief: as §2
Rattus norvegicus [8] = species on record: Rattus norvegicus; assay: Tested for biodistribution of compound at 10 min in rat lungs; type: ADME, organism-based, Lung; conditions: in vivo
Method in brief: (§3)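 Wistar rats under ether anesthesia were dosed through the femoral vein with 0.1 mL of 99mTc complex (3-6 μCi) and dissected 5-60 min pi. Tissue radioactivity was γ-counted against a 1% injected-dose standard and expressed as % dose/organ. Blood and muscle were calculated from sample weight assuming 7% and 43% of body weight.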

Mus musculus [9] = species on record: Mus musculus; assay: Tested for biodistribution of compound at 60 min in mice muscle; type: ADME, organism-based, Muscle tissue; conditions: in vivo, 1 h; method in brief: as §1
Mus musculus [10] = species on record: Mus musculus; assay: Tested for biodistribution of compound at 1 min in mice liver; type: ADME, organism-based; conditions: in vivo; method in brief: as §2
Rattus norvegicus [11] = species on record: Rattus norvegicus; assay: Tested for biodistribution of compound at 10 min in rat blood; type: ADME, organism-based; conditions: in vivo; method in brief: as §3
Mus musculus [12] = species on record: Mus musculus; assay: Tested for biodistribution of compound at 5 min in mice intestine; type: ADME, organism-based; conditions: in vivo; method in brief: as §1
Mus musculus [13] = species on record: Mus musculus; assay: Tested for biodistribution of compound at 60 min in mice intestine; type: ADME, organism-based; conditions: in vivo, 1 h; method in brief: as §1
Rattus norvegicus [14] = species on record: Rattus norvegicus; assay: Tested for biodistribution of compound at 30 min in rat lungs; type: ADME, organism-based, Lung; conditions: in vivo, 0.5 h
Rattus norvegicus [15] = species on record: Rattus norvegicus; assay: Tested for biodistribution of compound at 5 min in rat kidney; type: ADME, organism-based; conditions: in vivo
Mus musculus [16] = species on record: Mus musculus; assay: Tested for biodistribution of compound at 1 min in mice stomach; type: ADME, organism-based; conditions: in vivo; method in brief: as §2
Rattus norvegicus [17] = species on record: Rattus norvegicus; assay: Tested for biodistribution of compound at 30 min in rat spleen; type: ADME, organism-based; conditions: in vivo, 0.5 h
Mus musculus [18] = species on record: Mus musculus; assay: Tested for biodistribution of compound at 5 min in mice brain; type: ADME, organism-based; conditions: in vivo; method in brief: as §1
Mus musculus [19] = species on record: Mus musculus; assay: Tested for biodistribution of compound at 30 min in mice urine; type: ADME, organism-based; conditions: in vivo, 0.5 h; method in brief: as §2
Mus musculus [20] = species on record: Mus musculus; assay: Tested for biodistribution of compound at 5 min in mice liver; type: ADME, organism-based; conditions: in vivo; method in brief: as §1
Rattus norvegicus [21] = species on record: Rattus norvegicus; assay: Tested for biodistribution of compound at 30 min in rat blood; type: ADME, organism-based; conditions: in vivo, 0.5 h; method in brief: as §3
Rattus norvegicus [22] = species on record: Rattus norvegicus; assay: Tested for biodistribution of compound at 10 min in rat stomach; type: ADME, organism-based; conditions: in vivo; method in brief: as §3
Rattus norvegicus [23] = species on record: Rattus norvegicus; assay: Tested for biodistribution of compound at 5 min in rat stomach; type: ADME, organism-based; conditions: in vivo
Mus musculus [24] = species on record: Mus musculus; assay: Tested for biodistribution of compound at 60 min in mice stomach; type: ADME, organism-based; conditions: in vivo, 1 h; method in brief: as §1
Rattus norvegicus [25] = species on record: Rattus norvegicus; assay: Tested for biodistribution of compound at 60 min in rat l intestine; type: ADME, organism-based; conditions: in vivo, 1 h
Mus musculus [26] = species on record: Mus musculus; assay: Tested for biodistribution of compound at 30 min in mice muscle; type: ADME, organism-based, Muscle tissue; conditions: in vivo, 0.5 h; method in brief: as §2
Rattus norvegicus [27] = species on record: Rattus norvegicus; assay: Tested for biodistribution of compound at 30 min in rat liver; type: ADME, organism-based; conditions: in vivo, 0.5 h
Rattus norvegicus [28] = species on record: Rattus norvegicus; assay: Tested for biodistribution of compound at 5 min in rat spleen; type: ADME, organism-based; conditions: in vivo
Mus musculus [29] = species on record: Mus musculus; assay: Tested for biodistribution of compound at 5 min in mice stomach; type: ADME, organism-based; conditions: in vivo; method in brief: as §1
Rattus norvegicus [30] = species on record: Rattus norvegicus; assay: Tested for biodistribution of compound at 10 min in rat muscle; type: ADME, organism-based, Muscle tissue; conditions: in vivo; method in brief: as §3
Rattus norvegicus [31] = species on record: Rattus norvegicus; assay: Tested for biodistribution of compound at 60 min in rat kidney; type: ADME, organism-based; conditions: in vivo, 1 h
Rattus norvegicus [32] = species on record: Rattus norvegicus; assay: Tested for biodistribution of compound at 60 min in rat stomach; type: ADME, organism-based; conditions: in vivo, 1 h
Rattus norvegicus [33] = species on record: Rattus norvegicus; assay: Tested for biodistribution of compound at 5 min in rat heart; type: ADME, organism-based; conditions: in vivo
Rattus norvegicus [34] = species on record: Rattus norvegicus; assay: Tested for biodistribution of compound at 30 min in rat l intestine; type: ADME, organism-based; conditions: in vivo, 0.5 h; method in brief: as §3
Rattus norvegicus [35] = species on record: Rattus norvegicus; assay: Tested for biodistribution of compound at 5 min in rat lungs; type: ADME, organism-based, Lung; conditions: in vivo
Rattus norvegicus [36] = species on record: Rattus norvegicus; assay: Tested for biodistribution of compound at 10 min in rat kidney; type: ADME, organism-based; conditions: in vivo; method in brief: as §3
Rattus norvegicus [37] = species on record: Rattus norvegicus; assay: Tested for biodistribution of compound at 5 min in rat l intestine; type: ADME, organism-based; conditions: in vivo
Rattus norvegicus [38] = species on record: Rattus norvegicus; assay: Tested for biodistribution of compound at 10 min in rat liver; type: ADME, organism-based; conditions: in vivo; method in brief: as §3
Mus musculus [39] = species on record: Mus musculus; assay: Tested for biodistribution of compound at 1 min in mice heart; type: ADME, organism-based; conditions: in vivo; method in brief: as §2
Rattus norvegicus [40] = species on record: Rattus norvegicus; assay: Tested for biodistribution of compound at 10 min in rat brain; type: ADME, organism-based; conditions: in vivo; method in brief: as §3
Mus musculus [41] = species on record: Mus musculus; assay: Tested for biodistribution of compound at 30 min in mice heart; type: ADME, organism-based; conditions: in vivo, 0.5 h; method in brief: as §2
Rattus norvegicus [42] = species on record: Rattus norvegicus; assay: Tested for biodistribution of compound at 5 min in rat liver; type: ADME, organism-based; conditions: in vivo
Mus musculus [43] = species on record: Mus musculus; assay: Tested for biodistribution of compound at 60 min in mice brain; type: ADME, organism-based; conditions: in vivo, 1 h; method in brief: as §1
Mus musculus [44] = species on record: Mus musculus; assay: Tested for biodistribution of compound at 5 min in mice spleen; type: ADME, organism-based; conditions: in vivo; method in brief: as §1
Mus musculus [45] = species on record: Mus musculus; assay: Tested for biodistribution of compound at 60 min in mice lungs; type: ADME, organism-based, Lung; conditions: in vivo, 1 h; method in brief: as §1
Mus musculus [46] = species on record: Mus musculus; assay: Tested for biodistribution of compound at 10 min in mice spleen; type: ADME, organism-based; conditions: in vivo; method in brief: as §2
Rattus norvegicus [47] = species on record: Rattus norvegicus; assay: Tested for biodistribution of compound at 10 min in rat s. intestine; type: ADME, organism-based; conditions: in vivo; method in brief: as §3
Mus musculus [48] = species on record: Mus musculus; assay: Tested for biodistribution of compound at 1 min in mice intestine; type: ADME, organism-based; conditions: in vivo; method in brief: as §2

Dose/organ (Mus musculus [1]): 0.74%
Dose/organ (Mus musculus [2]): 1.2%
Dose/organ (Rattus norvegicus [3]): 28.6%
Dose/organ (Mus musculus [4]): 2.47%
Dose/organ (Rattus norvegicus [5]): 0.46%
Dose/organ (Rattus norvegicus [6]): 0.46%
Dose/organ (Mus musculus [7]): 14.14%
Dose/organ (Rattus norvegicus [8]): 7.78%
Dose/organ (Mus musculus [9]): 6.86%
Dose/organ (Mus musculus [10]): 1.96%
Dose/organ (Rattus norvegicus [11]): 17.72%
Dose/organ (Mus musculus [12]): 8.31%
Dose/organ (Mus musculus [13]): 33.7%
Dose/organ (Rattus norvegicus [14]): 2.08%
Dose/organ (Rattus norvegicus [15]): 3.22%
Dose/organ (Mus musculus [16]): 0.15%
Dose/organ (Rattus norvegicus [17]): 0.3%
Dose/organ (Mus musculus [18]): 3.01%
Dose/organ (Mus musculus [19]): 5.06%
Dose/organ (Mus musculus [20]): 10.73%
Dose/organ (Rattus norvegicus [21]): 7.47%
Dose/organ (Rattus norvegicus [22]): 2.37%
Dose/organ (Rattus norvegicus [23]): 2.18%
Dose/organ (Mus musculus [24]): 2.34%
Dose/organ (Rattus norvegicus [25]): 1.05%
Dose/organ (Mus musculus [26]): 8.18%
Dose/organ (Rattus norvegicus [27]): 29.63%
Dose/organ (Rattus norvegicus [28]): 0.58%
Dose/organ (Mus musculus [29]): 0.96%
Dose/organ (Rattus norvegicus [30]): 27.89%
Dose/organ (Rattus norvegicus [31]): 8.73%
Dose/organ (Rattus norvegicus [32]): 2.05%
Dose/organ (Rattus norvegicus [33]): 0.64%
Dose/organ (Rattus norvegicus [34]): 1.27%
Dose/organ (Rattus norvegicus [35]): 9.38%
Dose/organ (Rattus norvegicus [36]): 4.26%
Dose/organ (Rattus norvegicus [37]): 2.64%
Dose/organ (Rattus norvegicus [38]): 24.09%
Dose/organ (Mus musculus [39]): 3.6%
Dose/organ (Rattus norvegicus [40]): 1.16%
Dose/organ (Mus musculus [41]): 0.19%
Dose/organ (Rattus norvegicus [42]): 19.32%
Dose/organ (Mus musculus [43]): 1.54%
Dose/organ (Mus musculus [44]): 0.28%
Dose/organ (Mus musculus [45]): 1.79%
Dose/organ (Mus musculus [46]): 0.36%
Dose/organ (Rattus norvegicus [47]): 6.34%
Dose/organ (Mus musculus [48]): 2.61%
Substance: [4-methoxythio)phenolato][N,N-bis(2-mercaptoethyl)-N',N'-diethylethylenediamine] oxotechnetium

Source: ChEMBL document CHEMBL1127344, “Tridentate ligands containing the SNS donor atom set as a novel backbone for the development of technetium brain-imaging agents” (J Med Chem, 1994)
